Compounds with a hit are over-represented: about 2% of the library has one in this group of screens.
TCR CD3 inh – inhibitors of human TCR-CD3 interaction; inhibition, % at 9.4 µM; TAMRA-labeled TCR probe fluorescence, biochemical; actives 0.37% (n = 360,000); AID 651800; in the data active means inhibition above about 19%;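 further: recombinant mutant TCR 2C K166C tagged with TAMRA read by polarization; 0% = receptor in buffer alone and 100% = receptor with positive control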
ASAP1 GAP inh – inhibitors of human ASAP1 ArfGAP activity; Q9ULH1; actives 0.19% (n = 360,000); ASAP1-stimulated ARF1 GTP hydrolysis, GDP FP detection; inhibition, % at 16.5 µM; in the data active means inhibition above about 25%;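 further: 0% = vehicle with enzyme and substrate and 100% = no enzyme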
ARFGAP1 inh – inhibits rat ARF GTPase activating protein 1; inhibition, % at 16.5 µM; Arfgap1-stimulated ARF1 GTP hydrolysis, GDP FP detection; actives 0.26% (n = 360,000); AID 651572; Q62848;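 active means inhibition above a per-plate limit, mean inhibition of low control wells plus 3 SD, cut at about 25% in these data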;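 further: 0% = DMSO wells with enzyme and 100% = wells lacking Arfgap1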
Target sequence (Q62848 1-136 limits assumed): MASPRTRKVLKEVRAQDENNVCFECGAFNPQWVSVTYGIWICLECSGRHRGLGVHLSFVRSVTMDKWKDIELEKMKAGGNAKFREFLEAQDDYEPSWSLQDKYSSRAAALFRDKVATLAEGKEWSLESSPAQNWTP
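material = rat Arfgap1 catalytic domain, aa 1-136 | also added = human ARF1(Δ1-17)-GTP substrate | compound dosing = one concentration, 16.5 µM, DMSO 1.26% | times = GTP hydrolysis reaction 2 h at 25 °C | measured by = FP, GDP Alexa 633 tracer displaced from anti-GDP antibody, 620/688 nm | evaluation = percent inhibition of Arfgap1-stimulated GTP hydrolysis | replication = single well per compound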
MBD2 inh – inhibitors of human MBD2 binding to methylated oligonucleotide | TR-FRET | inhibition, % at 4.4 µM | Q9UBB5 | AID 686964 | actives 0.31% (n = 370,000); in the data active means inhibition above about 13%
Target sequence (Q9UBB5 whole entry, looked up): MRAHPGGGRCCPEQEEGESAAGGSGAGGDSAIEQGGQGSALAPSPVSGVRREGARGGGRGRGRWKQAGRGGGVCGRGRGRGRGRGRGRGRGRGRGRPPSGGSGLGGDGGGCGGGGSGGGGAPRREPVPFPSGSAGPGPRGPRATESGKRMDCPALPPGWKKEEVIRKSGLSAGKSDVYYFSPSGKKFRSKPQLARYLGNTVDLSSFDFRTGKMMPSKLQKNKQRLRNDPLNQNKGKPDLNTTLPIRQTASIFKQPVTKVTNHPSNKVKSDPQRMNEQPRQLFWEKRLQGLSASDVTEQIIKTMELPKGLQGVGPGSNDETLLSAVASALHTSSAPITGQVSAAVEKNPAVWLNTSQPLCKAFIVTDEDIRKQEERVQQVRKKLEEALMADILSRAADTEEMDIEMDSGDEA
UHRF1 binding – blocks human UHRF1 binding to methylated DNA; inhibition, % at 4.4 µM; actives 0.75% (n = 370,000); AID 687016; UHRF1 binding to methylated oligo, TR-FRET; in the data active means inhibition above about 21%;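 further: UHRF1 SRA domain binding a hemimethylated CpG hairpin DNA probe; 0% = median of test compound wells and 100% = reference inhibitor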
LEDGF integ inh – blocks HIV-1 LEDGF/p75-dependent DNA integration; inhibition, % at 3.7 µM; TR-FRET IN-LEDGF/p75 DNA integration, Eu/Cy5; actives 0.64% (n = 370,000); AID 743269;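 active means inhibition above the screen-wide mean plus 3 SD, cut at about 13% in these data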;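 further: signal is the Cy5 over europium emission ratio at 671 and 618 nm; 0% = plate median of compound wells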
An asterisk follows results filed as active; . = not tested or not shown; + = active, no number.

SMILES	TCR CD3 inh	ASAP1 GAP inh	ARFGAP1 inh	MBD2 inh	UHRF1 binding	LEDGF integ inh
COc1ccc(OC)c(S(=O)(=O)Nc2cccc3c(O)cccc23)c1	3	15	6	-2	0	1
Cc1nnc(C)n1/N=C/c1cc(Br)cc(Br)c1O	-1	-1	-17	-4	-2	-1
CCOC(=O)C1CCCN(C(=O)c2cccc(S(=O)(=O)N(C)c3ccc(OC)cc3)c2)C1 (configuration not stated)	2	-6	4	-1	-2	1
COc1ccc(CCNCC2C(Oc3ccc(Cl)cc3)C(=O)N2c2ccccc2C)cc1OC (configuration not stated)	3	-5	14	10	23*	-4
CSc1ccc(OC2CCCCC2NS(=O)(=O)c2ccccc2)cc1 (configuration not stated)	-4	2	-1	2	98*	-4
O=C(Nc1ccc2nsnc2c1)N1CCCCCC1	8	22	14	1	-4	1
COC(=O)[C@]12C[C@H](CC(=O)NCc3cccs3)C(=O)N(Cc3ccc(Cl)cc3Cl)C1=C[C@H](COCc1ccccc1)O[C@@H]2C	.	.	.	-4	-2	1
Cc1ccc(NC(=O)CN2C(=O)NC(Cc3c[nH]c4ccccc34)C2=O)cc1S(=O)(=O)N1CCCCC1 (configuration not stated)	1	5	8	-2	-3	7
CC(C)(C)c1ccc(C(=O)N/C(=C\c2ccco2)C(=O)O)cc1	8	-6	-7	-2	1	11
Cc1cccc(OCCOC(=O)c2ccc(F)c(S(=O)(=O)N3CCOCC3)c2)c1	4	-5	-5	6	41*	-5
COc1cc(C(c2oc(CO)cc(=O)c2O)c2oc(CO)cc(=O)c2O)cc(OC)c1OC	4	17	5	1	0	-5
CCOC(=O)c1c(-c2ccccc2)c2cc(OC)ccc2n1CCCN(C)C	4	-1	0	-1	26*	-3
CC1CCC(C(=O)NNC(=O)c2cc(-c3ccco3)[nH]n2)CC1 (configuration not stated)	-7	-5	-5	-1	0	-7
CC1=C(C(=O)N(C)C)CC(CC(=O)NCCCN(C)C)C(=O)N1CCC1=CCCCC1 (configuration not stated)	-1	-6	2	8	21*	1
N=C(N)c1ccc(N=Nc2c(O)ccc3c2[nH]c2ccccc23)cc1	-2	175*	+	11	16	0
CN(C)c1cccc(CNC(=O)c2ccc3nc([C@@H]4O[C@H](CO)[C@H](O)[C@H](O)[C@H]4O)[nH]c3c2)c1	3	-1	-2	1	81*	-1
O=C(Cc1c[nH]c2ccccc12)OCC(=O)c1ccccc1	-4	1	0	11	29*	3
COc1ccc(/C=C(\NC(=O)c2ccccc2)C(=O)N2CCCCC2)cc1OC	1	3	4	-2	56*	7
CC(c1ccco1)N(C(=O)c1ccccc1NS(=O)(=O)c1cc([N+](=O)[O-])ccc1Cl)c1ccccn1 (configuration not stated)	4	-3	-1	6	26*	4
COc1cc(NC(=O)c2noc3c2CCC3)c(OC)cc1Cl	-1	0	10	0	28*	7
O=C(OCc1cn(Cc2c(F)cccc2F)nn1)N1CCOCC1	.	.	.	-2	2	0
O=C(CN1CCN(c2ccccn2)CC1)NC1CCCC1	-1	-2	-20	10	24*	1
COc1ccc(C(=O)Nc2ccc3c(c2)nc(CN2CCCC2)n3C)cc1	4	0	-10	1	34*	-1
O=C(c1ccccc1)N1CC[C@H]2[C@H](CCCN2Cc2cc(F)cc(F)c2)C1	.	.	.	3	-3	6
O=C1C(=O)N(c2nccs2)C(c2ccccc2F)/C1=C(\O)c1ccc2c(c1)OCCO2 (configuration not stated)	10	-10	-1	9	23*	4
SMILES	TCR CD3 inh	ASAP1 GAP inh	ARFGAP1 inh	MBD2 inh	UHRF1 binding	LEDGF integ inh
CCCC/C=C1/[C@@H](C(C)C)N(Cc2ccc3c(c2)OCO3)C2=N[C@H](c3ccccc3)CC(=O)N21	.	.	.	-3	7	4
CCN(CC)CCNC(=O)c1cc(-c2ccco2)nc2ccccc12	1	7	-3	0	-5	4
Cc1cc(NC(=O)CCCC(=O)NCc2cccs2)no1	2	8	0	12	25*	5
Cc1ccc(S(=O)(=O)N2CCC(C(=O)Nc3nnc(-c4ccc(F)cc4)s3)CC2)cc1	1	1	10	11	25*	3
Cc1ccccc1C1CC(c2cccs2)Nc2nnnn21 (configuration not stated)	7	-3	-9	-2	-2	0
COC(=O)c1cc(Br)c(=O)n(-c2ccccn2)c1	8	15	5	-6	37*	1
COc1ccccc1C(=O)NC1CCCCN(Cc2ccc(C)cc2)C1=O (configuration not stated)	.	.	.	3	0	2
COc1cc(C(O)C(=O)O)ccc1O (configuration not stated)	4	-2	13	-2	43*	2
CCNC(=O)C1(C)CCN(C(=O)c2ccc(C#N)cc2)C1 (configuration not stated)	5	-24	0	-2	-2	1
COc1cccc(N2CC(NC(=O)c3cccc4ccccc34)CC2=O)c1 (configuration not stated)	-1	-15	-11	-4	34*	-2
CCOc1ccc(NC(=S)NC(=O)/C=C/c2ccco2)cc1	-1	1	8	0	-2	4
CCN1CCN(c2ccc(S(=O)(=O)N3CCCCC3)cc2NC(=O)CC(C)c2ccccc2)CC1 (configuration not stated)	0	-9	-3	1	52*	-1
Cc1ccccc1Nc1nc(N)nc(-c2oc3ccccc3c2C)n1	-2	-2	12	0	-3	4
CC1COCC(C)N1S(=O)(=O)c1ccc2c(c1)CCN2C(=O)C1CCC1 (configuration not stated)	.	.	.	-2	4	-2
CC1CCN(S(=O)(=O)c2cc3c4c(c2)C(C)C(=O)N4CCC3)CC1 (configuration not stated)	-9	7	-6	1	7	-1
CCOC(=O)n1cnc2nc(N)nc(SC)c21	4	-9	9	-3	0	0
Cc1ccc(NC(=O)c2cc(S(=O)(=O)NCC3CCCO3)ccc2F)cc1 (configuration not stated)	2	-13	0	-1	45*	1
CCOC(=O)c1c(C)[nH]c(C)c1C(=O)CSc1nc2ccccc2c(=O)n1-c1ccccc1C	-1	0	-4	11	21*	3

High-throughput results (PubChem)
